Reference: BindingDB's records for doi:10.1021/jm980077m (New York University Medical Center, 1998)
Values joined by “and” are separate entries in the source; they are usually repeats but may differ in a detail not shown here. Identical values can stand only once.

Biological target: T1, Alpha-1D adrenergic receptor (Homo sapiens, UniProt P25100)
T1 sequence (P25100 whole entry): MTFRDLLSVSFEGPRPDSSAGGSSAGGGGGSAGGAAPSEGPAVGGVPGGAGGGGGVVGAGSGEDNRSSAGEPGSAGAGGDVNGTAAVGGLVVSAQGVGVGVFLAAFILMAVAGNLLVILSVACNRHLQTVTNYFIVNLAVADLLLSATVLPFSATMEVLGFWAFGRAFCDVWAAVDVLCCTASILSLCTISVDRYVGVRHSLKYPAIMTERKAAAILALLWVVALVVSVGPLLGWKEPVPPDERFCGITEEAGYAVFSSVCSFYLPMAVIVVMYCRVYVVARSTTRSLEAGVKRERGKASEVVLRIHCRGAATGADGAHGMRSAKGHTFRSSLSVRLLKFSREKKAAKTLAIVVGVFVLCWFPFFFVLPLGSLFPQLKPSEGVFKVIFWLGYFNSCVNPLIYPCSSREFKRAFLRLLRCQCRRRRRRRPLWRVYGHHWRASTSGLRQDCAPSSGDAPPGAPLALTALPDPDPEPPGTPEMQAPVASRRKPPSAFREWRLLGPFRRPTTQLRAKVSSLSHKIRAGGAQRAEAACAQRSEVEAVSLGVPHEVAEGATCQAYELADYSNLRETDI
Assay: Binding affinity determined by displacement of [3H]prazosin from alpha-1D adrenergic receptor
How it was run: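 Radioligand displacement binding with [3H]prazosin at the alpha-1d adrenoceptor. Incubation ran 30 min, with 4 h used for one earlier reference compound. Results were expressed as pKi.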

## CC1=NC(C)=C(C(=O)NCCCN2CCC(c3ccccc3)(c3ccccc3)CC2)C(c2ccc([N+](=O)[O-])cc2)C1C(N)=O (stereo unspecified) [2,6-Dimethyl-4-(4-nitro-phenyl)-1,4-dihydro-pyridine-3,5-dicarboxylic acid 3-amide 5-{[3-(4,4-diphenyl-piperidin-1-yl)-propyl]-amide}]
  Ki: 0.224 µM and 0.223 µM
